Results gathered from unrelated publications.
Lines come from different studies, so protocols differ.
Organism: Trypanosoma brucei
Read-out: parasite growth

| SMILES | test | system | conditions | EC50 [nM] |
| --- | --- | --- | --- | --- |
| COc1ccc(C(=O)CSc2nc(C)cc(C)c2C#N)cc1 | resazurin |  |  | > 64000 |
| Cc1ccc(Cn2cc(C(=O)N/N=C/c3ccc([N+](=O)[O-])s3)c(=O)c3cc(Br)ccc32)cc1 | resazurin |  | 72 h | 140 |
| N=C(N)c1ccc(OCCCCCOc2ccc(C(=N)N)cc2)cc1 | SYBR Green | GAMBIENSE |  | 9 |
| Cc1cc(C)c(C#N)c(SCC(=O)c2ccccc2C)n1 | resazurin |  |  | 25800 |
| O=c1c(O[C@@H]2O[C@H](CO)[C@@H](O)[C@H](O)[C@H]2O)c(-c2ccc(O)c(O)c2)oc2cc(O)cc(O)c12 | resazurin |  | 48 h | > 20000 |
| Cc1ccc(C(=O)Nc2ccc(S(=O)(=O)O)c3cc(S(=O)(=O)O)cc(S(=O)(=O)O)c23)cc1NC(=O)c1cccc(NC(=O)Nc2cccc(C(=O)Nc3cc(C(=O)Nc4ccc(S(=O)(=O)O)c5cc(S(=O)(=O)O)cc(S(=O)(=O)O)c45)ccc3C)c2)c1 |  | RHODESIENSE |  | 50 |
| C[C@@H]1C/C=C/C=C/C=C/C=C/[C@H](O[C@@H]2O[C@H](C)[C@@H](O)[C@H](N)[C@@H]2O)C[C@@H]2O[C@](O)(C[C@@H](O)C[C@H]3O[C@@H]3/C=C/C(=O)O1)C[C@H](O)[C@H]2C(=O)O | resazurin |  | 48 h | 12000 |
| COc1cc(C)c(C#N)c(SCC(=O)c2ccccc2)n1 | resazurin | RHODESIENSE |  | 32800 |
| CC(=O)O[C@H]1C(=O)[C@@]2(C)[C@H]([C@H](OC(=O)c3ccccc3)[C@]3(O)C[C@H](OC(=O)[C@H](O)[C@@H](NC(=O)c4ccccc4)c4ccccc4)C(C)=C1C3(C)C)[C@]1(OC(C)=O)CO[C@@H]1C[C@@H]2O |  |  |  | 7.6 |
| Cc1ccc(Cn2cc(C(=O)N/N=C/c3ccc([N+](=O)[O-])s3)c(=O)c3cc(Cl)c(Cl)cc32)cc1 | resazurin |  | 72 h | > 4000 |
| CCCCCC(=O)NC(Cc1c[nH]c2ccccc12)C(=O)NC(Cc1c[nH]c2ccccc12)C(=O)NC(CC(C)C)C(=O)C1(C)CO1 (centres unmarked) | SYBR Green |  | 72 h | < 500 |
